Results taken from ChEMBL document CHEMBL1944507, “Structure-activity relationships for amide-, carbamate-, and urea-linked analogues of the tuberculosis drug (6S)-2-nitro-6-{[4-(trifluoromethoxy)benzyl]oxy}-6,7-dihydro-5H-imidazo[2,1-b][1,3]oxazine (PA-824)” (J Med Chem, 2012).
In brackets after ≈: the same amount, converted by molar mass.

Experiments:
[1] = Chemical stability of the compound; assay type: physicochemical
[2] = Kinetic solubility of the compound in water at pH 7 by HPLC analysis; assay type: physicochemical; conditions: read-out: Kinetic_solubility
[3] = Metabolic stability of the compound in human liver microsomes assessed as compound remaining after 1 hr; assay type: ADME, Microsome; conditions: read-out: Stability
In short: (§1)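 Pooled human or CD-1 mouse liver microsomes incubated with compound for 1 h. Percentage of compound remaining calculated from analyte/internal standard peak area ratios.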

[4] = Metabolic stability of the compound in CD-1 mouse liver microsomes assessed as compound remaining after 1 hr; assay type: ADME, Microsome; conditions: read-out: Stability; in short: as §1
[5] = AUC (0 to infinity) in CD-1 mouse plasma at 40 mg/kg, po; assay type: ADME, organism-based; set-up: dose 40 mg/kg, route oral, time infinity
In short: (§2)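 CD-1 mice given a single oral dose of 40 mg/kg, suspended in 0.5% carboxymethylcellulose/0.08% Tween 80 in water. Plasma and lung samples quantified by LC-MS/MS. AUC extrapolated to infinity. Lung/plasma ratio is lung AUC divided by plasma AUC.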

[6] = Cmax in CD-1 mouse plasma at 40 mg/kg, po; assay type: ADME, organism-based; set-up: dose 40 mg/kg, route oral; in short: as §2
[7] = Half life in CD-1 mouse plasma at 40 mg/kg, po; assay type: ADME, organism-based; set-up: dose 40 mg/kg, route oral; in short: as §2
[8] = AUC (0 to infinity) in CD-1 mouse lung at 40 mg/kg, po; assay type: ADME, organism-based; set-up: dose 40 mg/kg, route oral, time infinity; in short: as §2
[9] = Cmax in CD-1 mouse lung at 40 mg/kg, po; assay type: ADME, organism-based; set-up: dose 40 mg/kg, route oral; in short: as §2
[10] = Half life in CD-1 mouse lung at 40 mg/kg, po; assay type: ADME, organism-based; set-up: dose 40 mg/kg, route oral; in short: as §2
[11] = tested on: Mycobacterium tuberculosis; experiment: Antimicrobial activity against Mycobacterium tuberculosis infected in BALB/c mouse assessed as fold reduction in lung CFU at 100 mg/kg, po administered 11 days after post infection qd for 5 days per week for 3 weeks relative to PA-824; assay type: functional
In short: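 Groups of 7 M. tb-infected BALB/c mice dosed orally at 100 mg/kg daily, 5 days/week for 3 weeks, starting on day 11 postinfection. Readout is the average lung CFU reduction in treated mice divided by the average CFU reduction in mice given the reference nitroimidazooxazine.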

[12] = tested on: Mycobacterium tuberculosis; experiment: Antimicrobial activity against Mycobacterium tuberculosis infected in chronic BALB/c mouse infection model assessed as fold reduction in lung CFU at 30 mg/kg, po administered daily 5 days a week for 8 weeks starting 50 days post-infection; assay type: functional
In short: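 Chronic infection model: groups of 7 M. tb-infected BALB/c mice given 30 mg/kg orally, daily 5 days/week for 8 weeks, starting about 50 days postinfection. Lung CFU reduction expressed relative to the reference drug.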

[13] = Cmax in Sprague-Dawley rat at 1 mg/kg, iv; assay type: ADME, organism-based; set-up: dose 1 mg/kg, route intravenous; conditions: in vivo
[14] = Tmax in Sprague-Dawley rat at 1 mg/kg, iv; assay type: ADME, organism-based; set-up: dose 1 mg/kg, route intravenous; conditions: in vivo
[15] = AUC (0 to 24 hrs) in Sprague-Dawley rat at 1 mg/kg, iv; assay type: ADME, organism-based; set-up: time < 24 hr, dose 1 mg/kg, route intravenous; conditions: plasma
[16] = Cmax in Sprague-Dawley rat at 20 mg/kg, po; assay type: ADME, organism-based; set-up: dose 20 mg/kg, route oral; conditions: in vivo
[17] = Tmax in Sprague-Dawley rat at 20 mg/kg, po; assay type: ADME, organism-based; set-up: dose 20 mg/kg, route oral; conditions: in vivo
[18] = Half life in Sprague-Dawley rat at 1 mg/kg, iv; assay type: ADME, organism-based; set-up: dose 1 mg/kg, route intravenous; conditions: in vivo
[19] = AUC (0 to 24 hrs) in Sprague-Dawley rat at 20 mg/kg, po; assay type: ADME, organism-based; set-up: time < 24 hr, dose 20 mg/kg, route oral; conditions: plasma
[20] = Oral bioavailability in Sprague-Dawley rat at 20 mg/kg; assay type: ADME, organism-based; conditions: in vivo
[21] = Cmax in Beagle dog at 2 mg/kg, iv; assay type: ADME, organism-based, Canis lupus familiaris; set-up: dose 2 mg/kg, route intravenous; conditions: in vivo
[22] = Tmax in Beagle dog at 2 mg/kg, iv; assay type: ADME, organism-based, Canis lupus familiaris; set-up: dose 2 mg/kg, route intravenous; conditions: in vivo
[23] = AUC (0 to 72 hrs) in Beagle dog at 2 mg/kg, iv; assay type: ADME, organism-based, Canis lupus familiaris; set-up: time < 72 hr, dose 2 mg/kg, route intravenous; conditions: plasma
[24] = Cmax in Beagle dog at 20 mg/kg, po; assay type: ADME, organism-based, Canis lupus familiaris; set-up: dose 20 mg/kg, route oral; conditions: in vivo
[25] = Tmax in Beagle dog at 20 mg/kg, po; assay type: ADME, organism-based, Canis lupus familiaris; set-up: dose 20 mg/kg, route oral; conditions: in vivo
[26] = Half life in Beagle dog at 20 mg/kg, po; assay type: ADME, organism-based, Canis lupus familiaris; set-up: dose 20 mg/kg, route oral; conditions: in vivo
[27] = AUC (0 to 72 hrs) in Beagle dog at 20 mg/kg, po; assay type: ADME, organism-based, Canis lupus familiaris; set-up: time < 72 hr, dose 20 mg/kg, route oral; conditions: plasma
[28] = Oral bioavailability in Beagle dog at 20 mg/kg; assay type: ADME, organism-based, Canis lupus familiaris; conditions: in vivo
[29] = Octanol-water partition coefficient, log P of the compound by shake-flask method; assay type: physicochemical
In short: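 Octanol-water partition coefficient measured by the shake-flask method.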

[30] = Thermodynamic solubility of the compound at pH 1; assay type: physicochemical; conditions: buffer, read-out: Therm_solubility
[31] = Thermodynamic solubility of the compound at pH 7.4; assay type: physicochemical; conditions: buffer, read-out: Therm_solubility
[32] = Plasma protein binding in human at 10 uM; assay type: ADME, cell-free; conditions: read-out: PPB (converted)
In short: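 Human plasma protein binding measured by equilibrium dialysis, with overnight incubation of compound at 10 μM containing 1% DMSO.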

[33] = molecular target: Voltage-gated inwardly rectifying potassium channel KCNH2 (Homo sapiens, UniProt Q12809); experiment: Inhibition of human Erg expressed in HEK293 cells by FAST patch clamp analysis; assay type: cell-based
Salmonella typhimurium [34] = experiment: Induction of mutagenesis in Salmonella Typhimurium TA98 in absence of rat liver S9 fraction by Ames test; assay type: toxicity, organism-based; conditions: salmonella enterica subsp. enterica serovar typhimurium
In short: (§3)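 MicroAmes reverse mutation screen in Salmonella TA98 and TA100, preincubated with and without rat liver S9, at 0.25-250 μg/well.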

Salmonella typhimurium [35] = experiment: Induction of mutagenesis in Salmonella Typhimurium TA98 in presence of rat liver S9 fraction by Ames test; assay type: toxicity, organism-based; conditions: salmonella enterica subsp. enterica serovar typhimurium; in short: as §3
Salmonella typhimurium [36] = experiment: Induction of mutagenesis in Salmonella Typhimurium TA100 in absence of rat liver S9 fraction by Ames test; assay type: toxicity, organism-based; conditions: salmonella enterica subsp. enterica serovar typhimurium; in short: as §3
Salmonella typhimurium [37] = experiment: Induction of mutagenesis in Salmonella Typhimurium TA100 in presence of rat liver S9 fraction by Ames test; assay type: toxicity, organism-based; conditions: salmonella enterica subsp. enterica serovar typhimurium; in short: as §3
[38] = Cmax in high fat diet fed Beagle dog at 20 mg/kg, po; assay type: ADME, organism-based, Canis lupus familiaris; set-up: dose 20 mg/kg, route oral; conditions: in vivo
[39] = Tmax in high fat diet fed Beagle dog at 20 mg/kg, po; assay type: ADME, organism-based, Canis lupus familiaris; set-up: dose 20 mg/kg, route oral; conditions: in vivo
[40] = Half life in high fat diet fed Beagle dog at 20 mg/kg, po; assay type: ADME, organism-based, Canis lupus familiaris; set-up: dose 20 mg/kg, route oral; conditions: in vivo
[41] = AUC (0 to 72 hrs) in high fat diet fed Beagle dog at 20 mg/kg, po; assay type: ADME, organism-based, Canis lupus familiaris; set-up: time < 72 hr, dose 20 mg/kg, route oral; conditions: plasma
[42] = Half life in Beagle dog at 2 mg/kg, iv; assay type: ADME, organism-based, Canis lupus familiaris; set-up: dose 2 mg/kg, route intravenous; conditions: in vivo

Chain of Voltage-gated inwardly rectifying potassium channel KCNH2 (Q12809 whole entry): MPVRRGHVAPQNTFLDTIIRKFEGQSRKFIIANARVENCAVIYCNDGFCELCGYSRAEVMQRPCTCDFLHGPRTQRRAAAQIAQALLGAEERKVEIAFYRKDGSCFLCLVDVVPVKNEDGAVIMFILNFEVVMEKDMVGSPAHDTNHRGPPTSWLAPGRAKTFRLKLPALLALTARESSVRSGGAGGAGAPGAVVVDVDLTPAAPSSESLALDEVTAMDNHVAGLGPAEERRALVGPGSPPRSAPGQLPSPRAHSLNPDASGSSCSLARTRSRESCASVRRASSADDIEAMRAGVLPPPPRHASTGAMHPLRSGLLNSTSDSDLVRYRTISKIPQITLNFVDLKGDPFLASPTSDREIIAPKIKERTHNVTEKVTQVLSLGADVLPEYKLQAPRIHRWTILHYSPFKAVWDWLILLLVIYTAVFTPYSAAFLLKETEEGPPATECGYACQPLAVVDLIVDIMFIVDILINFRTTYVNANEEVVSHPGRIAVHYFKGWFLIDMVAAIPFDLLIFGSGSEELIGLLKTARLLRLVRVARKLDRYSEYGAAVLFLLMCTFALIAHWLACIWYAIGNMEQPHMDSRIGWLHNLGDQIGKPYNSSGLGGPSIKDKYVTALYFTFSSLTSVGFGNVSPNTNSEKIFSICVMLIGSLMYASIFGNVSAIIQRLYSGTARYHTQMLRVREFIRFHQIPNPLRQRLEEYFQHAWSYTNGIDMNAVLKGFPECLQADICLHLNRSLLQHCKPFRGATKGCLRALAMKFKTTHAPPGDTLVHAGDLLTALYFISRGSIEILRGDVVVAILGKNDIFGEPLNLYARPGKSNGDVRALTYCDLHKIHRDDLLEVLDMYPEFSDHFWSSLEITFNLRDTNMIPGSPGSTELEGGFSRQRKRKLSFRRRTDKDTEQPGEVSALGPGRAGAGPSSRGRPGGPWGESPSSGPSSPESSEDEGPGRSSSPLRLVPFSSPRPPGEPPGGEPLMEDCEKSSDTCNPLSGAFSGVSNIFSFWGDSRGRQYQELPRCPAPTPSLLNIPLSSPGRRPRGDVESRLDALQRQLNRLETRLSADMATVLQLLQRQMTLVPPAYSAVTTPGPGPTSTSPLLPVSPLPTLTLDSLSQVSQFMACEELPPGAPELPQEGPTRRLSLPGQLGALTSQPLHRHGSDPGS

SMILES: O=C(N[C@@H]1COc2nc([N+](=O)[O-])cn2C1)Oc1ccc(OC(F)(F)F)cc1
- Stability [1]: Unstable

SMILES: O=C(O[C@@H]1COc2nc([N+](=O)[O-])cn2C1)N1CCN(c2ccc(OC(F)(F)F)cc2)CC1
- solubility kinetic [2]: 17 µg/mL (≈ 37.2 µM)
- remaining at 1 h [3]: 82%
- remaining at 1 h [4]: 85%
- AUC(0-inf) [5]: 53400 ng·h/mL
- Cmax [6]: 2500 ng/mL
- half-life [7]: 10.5 h
- AUC(0-inf) [8]: 169000 ng·h/mL
- Cmax [9]: 11700 ng/mL
- half-life [10]: 10.5 h
- fold change (FC) [11]: 5.2
- fold change (FC) [12]: 0.92
- Cmax [13]: 700 ng/mL
- Tmax [14]: 4.98 min
- AUC(0-t) at 24 h [15]: 5930 ng·h/mL
- Cmax [16]: 4400 ng/mL
- Tmax [17]: 5 h
- half-life [18]: 8.3 h
- AUC(0-t) at 24 h [19]: 67400 ng·h/mL
- bioavailability [20]: 57%
- Cmax [21]: 1700 ng/mL
- Tmax [22]: 0.5 h
- AUC(0-t) at 72 h [23]: 27600 ng·h/mL
- Cmax [24]: 5800 ng/mL
- Tmax [25]: 8 h
- half-life [26]: 29 h
- AUC(0-t) at 72 h [27]: 232000 ng·h/mL
- bioavailability [28]: 84%
- logP [29]: 2.82
- solubility thermodynamic [30]: 169 µM (≈ 77.3 µg/mL)
- solubility thermodynamic [31]: 33 µM (≈ 15.1 µg/mL)
- fraction unbound at 10 µM [32]: 0.09
- IC50 [33]: > 30 µM
- Activity (Salmonella typhimurium [34]): Non-toxic
- Activity (Salmonella typhimurium [35]): Non-toxic
- Activity (Salmonella typhimurium [36]): Non-toxic
- Activity (Salmonella typhimurium [37]): Non-toxic
- Cmax [38]: 5200 ng/mL
- Tmax [39]: 12 h
- half-life [40]: 30 h
- AUC(0-t) at 72 h [41]: 182000 ng·h/mL
- half-life [42]: 28 h
